What was measured:
MDA-MB-231 = assay: Cytotoxicity against human MDA-MB-231 cells assessed as cell viability at 10 uM after 72 hrs by MTS assay in presence of 10% fetal calf serum relative to control; format: functional; conditions: MDA-MB-231, 72 h, read-out: Activity
Method in brief: (§1)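 Cells were grown in RPMI with L-glutamine, 10% FCS, penicillin/streptomycin and fungizone at 37 °C under 5% CO2. Wells were seeded with 1900 cells for MCF-7 or 1300 cells for MDA-MB-231. After 24 h, compound was added from a 10 mM DMSO stock (final DMSO 1%) for 72 h, with DMSO-only controls. Viable cells were read by MTS at 490 nm and expressed as % of untreated. Mean ± SEM, N = 3.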

PC-3 = assay: Cytotoxicity against human PC3 cells assessed as cell viability at 10 uM after 72 hrs by MTS assay in presence of 10% fetal calf serum relative to control; format: functional; conditions: PC-3, 72 h, read-out: Activity
[1] = Cytotoxicity against human MiaPaCa cells assessed as cell viability at 10 uM after 72 hrs by MTS assay in presence of 10% fetal calf serum relative to control; format: functional; conditions: MIA PaCa-2, 72 h, read-out: Activity
[2] = Cytotoxicity against human MDA435 cells assessed as cell viability at 10 uM after 72 hrs by MTS assay in presence of 10% fetal calf serum relative to control; format: functional; conditions: MDA-MB-435, 72 h, read-out: Activity
HCT-116 = assay: Cytotoxicity against human HCT116 cells assessed as cell viability at 10 uM after 72 hrs by MTS assay in presence of 10% fetal calf serum relative to control; format: functional; conditions: HCT-116, 72 h, read-out: Activity
MCF7 = assay: Cytotoxicity against human MCF7 cells assessed as cell viability at 10 uM after 72 hrs by MTS assay in presence of 10% fetal calf serum relative to control; format: functional; conditions: MCF7, 72 h, read-out: Activity; method in brief: as §1
HepG2 = assay: Cytotoxicity against human HepG2 cells assessed as cell viability at 10 uM after 72 hrs by MTS assay in presence of 10% fetal calf serum relative to control; format: functional; conditions: HepG2, 72 h, read-out: Activity
LNCaP = assay: Cytotoxicity against human LNCAP cells assessed as cell viability at 10 uM after 72 hrs by MTS assay in presence of 10% fetal calf serum relative to control; format: functional; conditions: read-out: Activity
[3] = Cytotoxicity against human hepatocytes assessed as cell viability at 100 uM after 90 mins by MTT assay relative to control; format: cell-based, Hepatocyte; conditions: read-out: Activity
Method in brief: (§2)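 Cryopreserved human hepatocytes were plated at 0.1 × 10⁶ cells/well and exposed to compound for 90 min. MTT was then added for 30 min at 37 °C, plates were centrifuged, and formazan was dissolved in DMSO. Absorbance was read at 595 nm. Surviving cells are expressed as % of non-treated cells ± SEM.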

[4] = Cytotoxicity against human hepatocytes assessed as cell viability at 200 uM after 90 mins by MTT assay relative to control; format: cell-based, Hepatocyte; conditions: read-out: Activity; method in brief: as §2

| Structure (SMILES) | viability at 10 µM (MDA-MB-231) | viability at 10 µM (PC-3) | viability at 10 µM [1] | viability at 10 µM [2] | viability at 10 µM (HCT-116) | viability at 10 µM (MCF7) | viability at 10 µM (HepG2) | viability at 10 µM (LNCaP) | viability at 1.5 h, 100 µM [3] | viability at 1.5 h, 200 µM [4] |
| --- | --- | --- | --- | --- | --- | --- | --- | --- | --- | --- |
| O=C1S/C(=C\c2ccccc2)C(=O)N1Cc1ccccc1 | 81.6% | 82.4% | 88.8% | 89.9% | 85.4% | 95.6% | 85% | 90.8% |  |  |
| Cc1c(C)c2c(c(C)c1OC(=O)CCCCCCCNC(=O)OC(C)(C)C)CCC(C)(COc1ccc(/C=C3\SC(=O)NC3=O)cc1)O2 (stereo not drawn) | 42.2% | 62% | 53.8% | 51.5% | 37% | 62.5% | 18.4% | 21.1% | 79.3% | 74.7% |
| CC1(CN2C(=O)S/C(=C\c3cc(Br)c(O)c(Br)c3)C2=O)CCCCC1 | 46.9% | 52.9% | 34.7% | 30.6% | 13% | 23.8% | 25.8% | 18.8% | 42.1% | 30.3% |
| O=C1S/C(=C\c2ccc(O)cc2)C(=O)N1Cc1ccccc1 | 24.5% | 65.8% | 25.6% | 30.9% | 29.8% | 43.9% | 54.5% | 77.6% | 40.8% | 18% |
| O=C1S/C(=C\c2ccc(Cl)cc2)C(=O)N1Cc1ccccc1 | 73% | 95.5% | 88.3% | 88.8% | 84% | 100% | 79.3% | 85.5% |  |  |
| O=C1S/C(=C\c2ccc([N+](=O)[O-])cc2)C(=O)N1Cc1ccccc1 | 64.6% | 72.3% | 84.9% | 86% | 93.9% | 80.2% | 79.4% | 77.9% |  |  |
| COc1ccc(/C=C2\SC(=O)N(Cc3ccccc3)C2=O)cc1 | 89.5% | 91.4% | 99.3% | 92.7% | 82.1% | 100% | 87.9% | 100% |  |  |
| COc1cc(/C=C2\SC(=O)N(Cc3ccccc3)C2=O)cc(OC)c1OC | 51.5% | 67.9% | 69.8% | 78.8% | 55.9% | 74.7% | 63.8% | 76.2% |  |  |
| O=C1S/C(=C\c2ccc(O)cc2)C(=O)N1C/C=C/c1ccccc1 | 8.7% | 57.1% | 16.2% | 18.3% | 17.4% | 35% | 41.3% | 63.4% | 88.8% | 62.7% |
| CC(C)(C)OC(=O)c1ccccc1-c1ccc(CN2C(=O)S/C(=C\c3ccc(O)cc3)C2=O)cc1 | 51.9% | 49.9% | 59.9% | 66.8% | 61.6% | 80.3% | 22.8% | 32.4% |  |  |
| O=C(O)c1ccccc1-c1ccc(CN2C(=O)S/C(=C\c3ccc(O)cc3)C2=O)cc1 | 94.9% | 95.6% | 99.3% | 100% | 97.6% | 99.6% | 89.8% | 90.1% |  |  |
| Cc1c(C)c2c(c(C)c1O)CCC(C)(/C=C1\SC(=O)N(Cc3ccccc3)C1=O)O2 (racemic) | 88% | 83.4% | 80.7% | 75.7% | 81% | 94.2% | 71.5% | 84.6% |  |  |
| Cc1c(C)c2c(c(C)c1O)CCC(C)(COc1ccc(/C=C3\SC(=O)N(Cc4ccccc4)C3=O)cc1)O2 (racemic) | 76.4% | 100% | 100% | 88.7% | 43% | 85.3% | 63.2% | 85.7% |  |  |
| Cc1c(C)c2c(c(C)c1O)CCC(C)(COc1ccc(/C=C3\SC(=O)N(C)C3=O)cc1)O2 (racemic) | 64.3% | 85.5% | 80.2% | 94.7% | 68.4% | 100% | 60.3% | 66.8% | 147% | 127% |
| Cc1c(C)c2c(c(C)c1OC(=O)CCCCCCCN)CCC(C)(COc1ccc(/C=C3\SC(=O)N(C)C3=O)cc1)O2 (racemic) | 0% | 2.4% | 0% | 0% | 0.6% | 0% | 7.9% | 9.3% | 84.5% | 54.4% |
| Cc1c(C)c2c(c(C)c1CCCCCCNC(=O)OC(C)(C)C)CCC(C)(COc1ccc(/C=C3\SC(=O)NC3=O)cc1)O2 (racemic) | 49.3% | 73.7% | 69.7% | 60.9% | 45.2% | 75.5% | 22.7% | 32.2% | 85.1% | 80.3% |
| Cc1c(C)c2c(c(C)c1OC(=O)OC(C)(C)C)CCC(C)(CN1C(=O)S/C(=C\c3ccc(O)cc3)C1=O)O2 (racemic) | 57.9% | 85.1% | 72.2% | 66% | 30.1% | 85.7% | 23.4% | 55% | 65.1% | 37.8% |
| Cc1c(C)c2c(c(C)c1O)CCC(C)(CN1C(=O)S/C(=C\c3ccc(O)cc3)C1=O)O2 (racemic) | 4.8% | 36.3% | 0% | 13.4% | 5.3% | 5.2% | 20.8% | 48.9% | 110% | 103% |
| CCOC(=O)C1(C)CCc2c(C)c(/C=C3\SC(=O)N(Cc4ccccc4)C3=O)c(C)c(C)c2O1 (racemic) | 68.8% | 98.3% | 86% | 81.4% | 88% | 97.2% | 69.2% | 87.5% |  |  |
| Cc1c(C)c2c(c(C)c1OC(=O)OC(C)(C)C)CCC(C)(/C=C1\SC(=O)N(Cc3ccccc3)C1=O)O2 (racemic) | 75.4% | 82.4% | 75.3% | 67.6% | 90.5% | 76.5% | 76.3% | 96.2% |  |  |
| Cc1c(C)c2c(c(C)c1O)CCC(C)(COc1ccc(CC3SC(=O)NC3=O)cc1)O2 (stereo not drawn) [TROGLITAZONE] | 88.1% | 86.2% | 98.3% | 87.8% | 90.7% | 96.7% | 85.8% | 82.8% | 52.2% | 22.5% |
